PMC3362663 (Bioorganic & medicinal chemistry letters, 2012)
One block for each compound: values may come before it.

Experiments:
Epac2 [1] = target: T1, Epac2 (Mus musculus, UniProt Q9EQZ6); experiment: 8-NBD-cAMP competition binding to Epac2, dose-dependent titration
T1 sequence (Q9EQZ6 1-993 isoform Q9EQZ6-3): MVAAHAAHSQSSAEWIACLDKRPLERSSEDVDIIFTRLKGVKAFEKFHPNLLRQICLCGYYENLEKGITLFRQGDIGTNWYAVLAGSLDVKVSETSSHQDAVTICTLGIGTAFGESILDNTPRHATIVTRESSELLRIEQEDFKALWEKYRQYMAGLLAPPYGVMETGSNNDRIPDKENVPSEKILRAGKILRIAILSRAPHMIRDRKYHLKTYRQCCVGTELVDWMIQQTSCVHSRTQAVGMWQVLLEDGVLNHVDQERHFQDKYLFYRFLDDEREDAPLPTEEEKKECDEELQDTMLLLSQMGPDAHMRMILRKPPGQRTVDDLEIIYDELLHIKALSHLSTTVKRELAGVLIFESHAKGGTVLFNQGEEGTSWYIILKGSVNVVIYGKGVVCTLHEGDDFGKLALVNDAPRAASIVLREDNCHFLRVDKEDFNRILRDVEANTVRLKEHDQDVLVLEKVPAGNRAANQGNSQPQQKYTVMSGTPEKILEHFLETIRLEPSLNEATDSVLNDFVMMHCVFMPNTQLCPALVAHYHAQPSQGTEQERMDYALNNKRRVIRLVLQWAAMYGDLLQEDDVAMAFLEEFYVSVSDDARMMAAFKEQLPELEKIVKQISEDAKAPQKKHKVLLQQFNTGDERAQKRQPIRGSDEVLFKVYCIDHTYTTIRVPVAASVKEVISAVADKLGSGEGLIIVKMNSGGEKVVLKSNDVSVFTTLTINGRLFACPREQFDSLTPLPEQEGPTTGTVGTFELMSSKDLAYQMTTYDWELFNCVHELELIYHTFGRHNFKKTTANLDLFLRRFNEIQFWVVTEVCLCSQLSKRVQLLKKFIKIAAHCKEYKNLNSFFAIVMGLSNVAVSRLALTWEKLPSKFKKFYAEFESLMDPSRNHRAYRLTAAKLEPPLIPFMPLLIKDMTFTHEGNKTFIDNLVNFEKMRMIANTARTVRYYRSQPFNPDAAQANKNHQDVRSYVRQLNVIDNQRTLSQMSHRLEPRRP

Epac1 = target: T2, Epac1 (Homo sapiens, UniProt O95398); experiment: cAMP-mediated Epac1 GEF activity; format: biochemical; conditions: for Inhibition of Epac1 GEF (Rap1-GDP exchange) activity: 25 μM compound in the presence of equal concentration (25 μM) of cAMP
T2 sequence (O95398 1-923): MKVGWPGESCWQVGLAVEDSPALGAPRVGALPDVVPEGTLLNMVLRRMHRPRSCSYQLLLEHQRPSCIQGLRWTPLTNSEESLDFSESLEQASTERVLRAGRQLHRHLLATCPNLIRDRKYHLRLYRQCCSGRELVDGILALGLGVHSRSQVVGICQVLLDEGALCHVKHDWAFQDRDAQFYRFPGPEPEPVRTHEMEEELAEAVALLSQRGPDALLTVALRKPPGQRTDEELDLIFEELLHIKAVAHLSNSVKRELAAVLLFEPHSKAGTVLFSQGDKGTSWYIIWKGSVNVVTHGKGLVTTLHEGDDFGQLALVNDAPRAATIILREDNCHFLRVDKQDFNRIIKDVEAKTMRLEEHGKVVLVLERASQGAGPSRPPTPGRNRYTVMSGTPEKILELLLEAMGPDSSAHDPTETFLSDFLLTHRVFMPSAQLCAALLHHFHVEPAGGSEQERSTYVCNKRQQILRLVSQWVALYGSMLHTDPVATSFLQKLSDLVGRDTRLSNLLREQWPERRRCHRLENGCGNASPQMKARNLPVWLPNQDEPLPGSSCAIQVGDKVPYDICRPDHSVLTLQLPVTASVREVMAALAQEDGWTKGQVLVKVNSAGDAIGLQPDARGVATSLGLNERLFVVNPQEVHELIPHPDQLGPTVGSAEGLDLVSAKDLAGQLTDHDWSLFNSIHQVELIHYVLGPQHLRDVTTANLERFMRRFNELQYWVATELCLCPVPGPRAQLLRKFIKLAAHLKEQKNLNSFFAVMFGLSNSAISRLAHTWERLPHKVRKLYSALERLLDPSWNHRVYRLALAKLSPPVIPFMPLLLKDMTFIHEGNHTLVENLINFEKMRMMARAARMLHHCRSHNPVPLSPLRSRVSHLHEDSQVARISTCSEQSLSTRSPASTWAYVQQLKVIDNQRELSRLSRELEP

HEK293/Epac2 cells = experiment: Epac2-mediated Akt/PKB phosphorylation; format: cell-based; conditions: 10 μM, 5 min pretreatment before 10 μM 007-AM
In short: (§1)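 HEK293 cells ectopically expressing Epac1 or Epac2 were pretreated, or not, with 10 μM test compound and then stimulated with 10 μM 007-AM. Cell lysates were analysed by Western blot with anti-phospho-Ser473 and anti-phospho-Thr308 PKB antibodies.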

type II PKA holoenzyme = experiment: Counter-screen: type II PKA holoenzyme activity; format: biochemical; conditions: 25 μM compound, 100 μM cAMP
HEK293/Epac1 cells = experiment: Epac1-mediated Akt/PKB phosphorylation; format: cell-based; conditions: 10 μM, 5 min pretreatment before 10 μM 007-AM
In short: as §1

type I PKA holoenzyme = experiment: Counter-screen: type I PKA holoenzyme activity; format: biochemical; conditions: 25 μM compound, 100 μM cAMP
Epac2 [2] = target: T1, Epac2; experiment: cAMP-mediated Epac2 GEF activity, purified recombinant full-length protein; format: biochemical; conditions: for Inhibition of Epac2 GEF activity: 25 μM compound in the presence of equal concentration (25 μM) of cAMP
[3] = 25 μM in the presence of equal molar concentration of cAMP, unpublished data

Compound: Cc1ccc(C)c(CSc2nc(C3CC3)c(C#N)c(=O)[nH]2)c1 [6g, 4-Cyclopropyl-2-(2,5-dimethylbenzylsulfanyl)-6-oxo-1,6-dihydro-pyrimidine-5-carbonitrile]
- Inhibition of Epac1 GEF (Rap1-GDP exchange) activity (Epac1): more Epac2-specific
- Block of Epac2-mediated Akt phosphorylation (HEK293/Epac2 cells): completely blocked
- Effect on cAMP-induced type II PKA holoenzyme activation (type II PKA holoenzyme): not to alter
- Block of Epac1-mediated Akt phosphorylation (HEK293/Epac1 cells): completely blocked
- Effect on cAMP-induced type I PKA holoenzyme activation (type I PKA holoenzyme): not to alter
- Inhibition of Epac2 GEF activity (Epac2 [2]): inhibit Epac2 GEF activity to basal levels

Compound: Cc1ccc(C)c(CSc2nc(C3CCCC3)c(C#N)c(=O)[nH]2)c1 [6h, 4-Cyclopentyl-2-(2,5-dimethyl-benzylsulfanyl)-6-oxo-1,6-dihydro-pyrimidine-5-carbonitrile]
- Inhibition of Epac1 GEF (Rap1-GDP exchange) activity (Epac1): inhibit Epac1-mediated Rap1-GDP exchange activity
- Block of Epac2-mediated Akt phosphorylation (HEK293/Epac2 cells): completely blocked
- Effect on cAMP-induced type II PKA holoenzyme activation (type II PKA holoenzyme): not to alter
- Block of Epac1-mediated Akt phosphorylation (HEK293/Epac1 cells): completely blocked
- Effect on cAMP-induced type I PKA holoenzyme activation (type I PKA holoenzyme): not to alter
- Inhibition of Epac2 GEF activity (Epac2 [2]): inhibit Epac2 GEF activity to basal levels

Compound: Cc1ccc(C)c(CSc2nc(C3CCNCC3)c(C#N)c(=O)[nH]2)c1 [6k]
- IC50 (Epac2 [1]): > 300 µM

Compound: N#Cc1c(C2CCCCC2)nc(Nc2ccccc2)[nH]c1=O [8a]
- IC50 (Epac2 [1]): > 300 µM

Compound: N#Cc1c(C2CCCCC2)nc(Nc2ccc(Cl)cc2)[nH]c1=O [8b]
- IC50 (Epac2 [1]): > 300 µM

Compound: O=S(=O)(NCCNC/C=C/c1ccc(Br)cc1)c1cccc2cnccc12 [H89, reference compound]
- Effect on cAMP-induced type II PKA holoenzyme activation (type II PKA holoenzyme): blocked the type I or II PKA activities completely
- Effect on cAMP-induced type I PKA holoenzyme activation (type I PKA holoenzyme): blocked the type I or II PKA activities completely

Continued, values first:

- IC50 (Epac2 [1]): > 300 µM
- Relative Potency (RA) (Epac2 [1]; RA = IC50, cAMP/IC50, compound): <0.16
Compound: N#Cc1c(C2CCCCC2)nc(S)[nH]c1=O [5a]

- IC50 (Epac2 [1]): > 300 µM
Compound: N#Cc1c(C2CCCCC2)nc(SCC(=O)Nc2ccccc2)[nH]c1=O [11a]

- IC50 (Epac2 [1]): > 300 µM
Compound: Cc1cc(C)c(NC(=O)CSc2nc(C3CCCCC3)c(C#N)c(=O)[nH]2)c(C)c1 [11b]

- IC50 (Epac2 [1]): > 300 µM
Compound: Cc1ccc(NC(=O)CSc2nc(C3CCCCC3)c(C#N)c(=O)[nH]2)cc1 [11c]

- Inhibition of Epac1 activity (Epac1; [3]): completely inhibiting
- Inhibition of Epac2 activity (Epac2 [2]; [3]): completely inhibiting
Compound: Cc1ccc(C)c(CSc2nc(C3CCCCC3)c(C#N)c(=O)[nH]2)c1 [compound 1]

- IC50 (Epac2 [1]): > 300 µM
Compound: N#Cc1c(C2CCCCC2)nc(SCC(=O)O)[nH]c1=O [compound 10]
